Reference: ChEMBL document CHEMBL4196121, “Meridianin D Analogues Display Antibiofilm Activity against MRSA and Increase Colistin Efficacy in Gram-Negative Bacteria” (ACS Med Chem Lett, 2018)
Calls of active or inactive are those of the source. The rule behind the calls is not given here.

Assays:
[1] = test system: Acinetobacter baumannii; assay: Antibacterial activity against Acinetobacter baumannii ATCC 17978 after 16 hrs by broth microdilution assay; assay type: organism-based
[2] = test system: Acinetobacter baumannii; assay: Potentiation of colistin-induced antimicrobial activity against Acinetobacter baumannii ATCC 19606 assessed as fold reduction in colistin MIC after 16 hrs by broth microdilution assay; assay type: functional, ATCC 19606 = CIP 70.34 = JCM 6841
Summary of the method: (§1)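 Analogue at a fixed 60 μM unless otherwise noted, combined with colistin against the Gram-negative strain. Potentiation is read as the fold reduction in colistin MIC relative to colistin alone. A. baumannii 3941/4106 and K. pneumoniae C3/B9 are primary clinical isolates with genomically encoded colistin resistance.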

[3] = test system: Klebsiella pneumoniae; assay: Antibacterial activity against Klebsiella pneumoniae isolate B9 after 16 hrs by broth microdilution assay; details: in vivo
[4] = test system: Escherichia coli; assay: Antibacterial activity against Escherichia coli ATCC 25922 after 16 hrs by broth microdilution assay; assay type: organism-based
[5] = test system: Staphylococcus aureus; assay: Inhibition of biofilm formation in methicillin-resistant Staphylococcus aureus ATCC 43300 after 24 hrs by crystal violet staining based method; assay type: functional, organism-based; details: ATCC 43300, 24 h
Summary of the method: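 Read-out is the IC50, taken as the compound concentration that inhibits 50% of MRSA 43300 biofilm formation.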

[6] = test system: Acinetobacter baumannii; assay: Antibacterial activity against Acinetobacter baumannii ATCC 19606 after 16 hrs by broth microdilution assay; assay type: organism-based, ATCC 19606 = CIP 70.34 = JCM 6841; details: for MIC: […]
[7] = test system: Acinetobacter baumannii; assay: Antibacterial activity against Acinetobacter baumannii isolate 4106 after 16 hrs by broth microdilution assay; assay type: organism-based
[8] = test system: Acinetobacter baumannii; assay: Antibacterial activity against Acinetobacter baumannii isolate 5075 after 16 hrs by broth microdilution assay; assay type: organism-based
[9] = test system: Klebsiella pneumoniae; assay: Antibacterial activity against Klebsiella pneumoniae isolate C3 after 16 hrs by broth microdilution assay; details: for MIC: […]
[10] = test system: Acinetobacter baumannii; assay: Antibacterial activity against Acinetobacter baumannii isolate 3941 after 16 hrs by broth microdilution assay; assay type: organism-based
[11] = test system: Klebsiella pneumoniae; assay: Antibacterial activity against Klebsiella pneumoniae ATCC 2146 expressing NDM1 gene after 16 hrs by broth microdilution assay; assay type: organism-based; details: for MIC: […]; for Activity: in vitro
[12] = test system: Staphylococcus aureus; assay: Antibacterial activity against methicillin-resistant Staphylococcus aureus ATCC 43300 after 16 hrs by broth microdilution assay; assay type: functional; details: ATCC 43300, 16 h
[13] = test system: Escherichia coli; assay: Antibacterial activity against Escherichia coli ATCC 25922 expressing mcr1 gene after 16 hrs by broth microdilution assay; assay type: organism-based; details: in vitro
[14] = test system: Staphylococcus aureus; assay: Antibiofilm activity against methicillin-resistant Staphylococcus aureus ATCC 43300 assessed as dispersion of preformed biofilm after 24 hrs by crystal violet staining based method
[15] = test system: Escherichia coli; assay: Potentiation of colistin-induced antimicrobial activity against Escherichia coli ATCC 25922 assessed as fold reduction in colistin MIC after 16 hrs by broth microdilution assay; assay type: functional; summary of the method: as §1
[16] = test system: Staphylococcus aureus; assay: Antibiofilm activity against methicillin-resistant Staphylococcus aureus ATCC 43300 assessed induction of dispersion of preformed biofilm after 24 hrs by crystal violet staining based method; assay type: functional, organism-based; details: ATCC 43300, 24 h
[17] = test system: Acinetobacter baumannii; assay: Potentiation of colistin-induced antimicrobial activity against Acinetobacter baumannii ATCC 17978 assessed as fold reduction in colistin MIC after 16 hrs by broth microdilution assay; assay type: functional; summary of the method: as §1
[18] = test system: Acinetobacter baumannii; assay: Antibacterial activity against Acinetobacter baumannii ATCC 17978 expressing mcr1 gene after 16 hrs by broth microdilution assay; assay type: organism-based; details: in vitro
[19] = test system: Staphylococcus aureus; assay: Potentiation of vancomycin-induced antibacterial activity against methicillin-resistant Staphylococcus aureus ATCC 43300 assessed as dispersion of preformed biofilm after 24 hrs by crystal violet staining based method; assay type: functional, organism-based; details: ATCC 43300, 24 h
[20] = test system: Klebsiella pneumoniae; assay: Potentiation of colistin-induced antimicrobial activity against Klebsiella pneumoniae isolate C3 assessed as fold reduction in colistin MIC after 16 hrs by broth microdilution assay; assay type: functional; summary of the method: as §1
[21] = test system: Klebsiella pneumoniae; assay: Potentiation of colistin-induced antimicrobial activity against Klebsiella pneumoniae isolate B9 after 16 hrs by broth microdilution assay; assay type: functional, organism-based; summary of the method: as §1
[22] = test system: Staphylococcus aureus; assay: Antibacterial activity against methicillin-resistant Staphylococcus aureus ATCC 6538 after 16 hrs by broth microdilution assay; assay type: functional; details: ATCC 6538, 16 h
[23] = test system: Acinetobacter baumannii; assay: Potentiation of colistin-induced antimicrobial activity against Acinetobacter baumannii isolate 3941 after 16 hrs by broth microdilution assay; assay type: functional, organism-based; summary of the method: as §1
[24] = test system: Acinetobacter baumannii; assay: Potentiation of colistin-induced antimicrobial activity against Acinetobacter baumannii isolate 4106 after 16 hrs in presence of 0.01% triton X-100 by broth microdilution assay; assay type: functional, organism-based
[25] = test system: Staphylococcus aureus; assay: Antibiofilm activity against methicillin-resistant Staphylococcus aureus ATCC 43300 assessed as dispersion of preformed biofilm at 80 uM after 24 hrs by crystal violet staining based method relative to control; assay type: functional
[26] = test system: Staphylococcus aureus; assay: Antibacterial activity against methicillin-resistant Staphylococcus aureus ATCC 1556 after 16 hrs by broth microdilution assay; assay type: functional; details: ATCC 1556, 16 h
[27] = test system: Enterococcus faecium; assay: Antibacterial activity against vancomycin-resistant Enterococcus faecium ATCC 51559 after 16 hrs by broth microdilution assay; assay type: functional; details: ATCC 51559, 16 h
[28] = test system: Klebsiella pneumoniae; assay: Potentiation of colistin-induced antimicrobial activity against Klebsiella pneumoniae isolate B9 after 16 hrs in presence of 0.01% triton X-100 by broth microdilution assay; assay type: functional, organism-based
[29] = test system: Acinetobacter baumannii; assay: Potentiation of colistin-induced antimicrobial activity against Acinetobacter baumannii ATCC 17978 expressing mcr1 gene assessed as fold reduction in colistin MIC after 16 hrs by broth microdilution assay; assay type: functional; summary of the method: as §1
[30] = test system: Escherichia coli; assay: Potentiation of colistin-induced antimicrobial activity against Escherichia coli ATCC 25922 expressing mcr1 gene assessed as fold reduction in colistin MIC after 16 hrs by broth microdilution assay; assay type: functional; summary of the method: as §1
[31] = test system: Acinetobacter baumannii; assay: Potentiation of colistin-induced antimicrobial activity against Acinetobacter baumannii isolate 4106 assessed as fold reduction in colistin MIC after 16 hrs by broth microdilution assay; assay type: functional; summary of the method: as §1
[32] = test system: Acinetobacter baumannii; assay: Potentiation of colistin-induced antimicrobial activity against Acinetobacter baumannii isolate 5075 assessed as fold reduction in colistin MIC after 16 hrs by broth microdilution assay; assay type: functional; summary of the method: as §1
[33] = test system: Klebsiella pneumoniae; assay: Potentiation of colistin-induced antimicrobial activity against Klebsiella pneumoniae ATCC 2146 expressing NDM1 gene assessed as fold reduction in colistin MIC after 16 hrs by broth microdilution assay; assay type: functional; summary of the method: as §1
[34] = test system: Klebsiella pneumoniae; assay: Potentiation of colistin-induced antimicrobial activity against Klebsiella pneumoniae isolate B9 assessed as fold reduction in colistin MIC after 16 hrs by broth microdilution assay; assay type: functional; summary of the method: as §1
[35] = test system: Staphylococcus aureus; assay: Effect on planktonic growth of methicillin-resistant Staphylococcus aureus ATCC 43300 at 60 uM after 16 hrs by broth microdilution assay; assay type: organism-based
[36] = test system: Staphylococcus aureus; assay: Antibiofilm activity against methicillin-resistant Staphylococcus aureus ATCC 43300 at < 60 uM after 16 hrs by broth microdilution assay; assay type: functional, organism-based

Compound | MIC [1] [µM] | fold change (FC) [2] | MIC [3] [µM] | MIC [4] [µM] | IC50 [5] [µM] | MIC [6] [µM] | MIC [7] [µM] | MIC [8] [µM] | MIC [9] [µM] | MIC [10] [µM] | MIC [11] [µM] | MIC [12] [µM] | MIC [13] [µM] | EC50 [14] | fold change (FC) [15] | EC50 [16] [µM] | fold change (FC) [17] | MIC [18] [µM] | EC50 [19] [µM] | fold change (FC) [20] | other results
CCCCn1cc(-c2ccnc(N)n2)c2cc(Br)ccc21.Cl | > 200 | 16 | > 200 | > 200 | 38.1 | > 200 | > 200 | > 200 | > 200 | > 200 | > 200 | 50 | > 200 | Not Active | 16 | > 160 | 16 | > 200 | – | – | –
CNc1nccc(-c2c[nH]c3ccc(Br)cc23)n1.Cl | > 200 | 16 | > 200 | > 200 | 28.9 | > 200 | > 200 | > 200 | > 200 | > 200 | > 200 | 100 | > 200 | – | – | 73.1 | – | > 200 | 71.4 | 512 | Activity [21]: Active
CCCn1cc(-c2ccnc(N)n2)c2ccc(Br)cc21.Cl | – | 16 | – | – | 34.3 | – | – | – | – | – | – | 200 | – | Not Active | – | > 160 | – | – | – | – | Activity [1]: Toxic; Activity [3]: Toxic; Activity [6]: Toxic; Activity [7]: Toxic; Activity [8]: Toxic; Activity [9]: Toxic; Activity [10]: Toxic; Activity [11]: Toxic
Brc1ccc2[nH]cc(-c3ccnc(NCc4ccccc4)n3)c2c1.Cl | > 200 | 16 | > 200 | > 200 | 9.62 | > 200 | > 200 | > 200 | > 200 | > 200 | > 200 | 6.25 | > 200 | – | – | > 80 | 16 | > 200 | > 80 | 512 | MIC [22]: 6.25 µM; Activity [23]: Active; Activity [24]: inactive; Activity [25]: 26.2%; MIC [26]: 6.25 µM; MIC [27]: 25 µM; Activity [28]: inactive
CN(C)c1nccc(-c2c[nH]c3ccc(Br)cc23)n1.Cl | > 200 | – | > 200 | > 200 | 23.4 | > 200 | > 200 | > 200 | > 200 | > 200 | > 200 | 100 | > 200 | Not Active | – | > 160 | – | > 200 | – | – | –
CCCn1cc(-c2ccnc(N)n2)c2cc(Br)ccc21.Cl | > 200 | – | > 200 | > 200 | 69.3 | > 200 | > 200 | > 200 | > 200 | > 200 | > 200 | 100 | > 200 | – | 16 | – | 16 | > 200 | – | – | fold change (FC) [29]: 4; fold change (FC) [30]: 4; fold change (FC) [31]: 64; fold change (FC) [32]: 128; Activity [21]: Active; fold change (FC) [33]: 16; fold change (FC) [34]: 512
CCNc1nccc(-c2c[nH]c3ccc(Br)cc23)n1.Cl | > 200 | 16 | > 200 | > 200 | 24.6 | > 200 | > 200 | > 200 | > 200 | > 200 | > 200 | 50 | > 200 | – | 8 | 75.8 | 16 | > 200 | 66.5 | 512 | fold change (FC) [29]: 128; Activity [23]: Active; fold change (FC) [30]: 16; fold change (FC) [31]: 512; Activity [24]: inactive; fold change (FC) [32]: 16; Activity [21]: Active; fold change (FC) [33]: 16; Activity [28]: inactive; fold change (FC) [34]: 512
Cl.Nc1nccc(-c2c[nH]c3cc(Br)ccc23)n1 | – | – | – | – | 87.4 | – | – | – | – | – | – | > 200 | – | – | 0 | – | 2 | – | – | – | fold change (FC) [29]: 32; fold change (FC) [30]: 2; fold change (FC) [31]: 64; fold change (FC) [32]: 4; fold change (FC) [33]: 2; fold change (FC) [34]: 64
Cl.Nc1nc(-c2c[nH]c3cc(Br)ccc23)c[nH]1 | – | – | – | – | – | – | – | – | – | – | – | 25 | – | – | – | 101 | – | – | > 100 | – | Activity [1]: Toxic; Activity [3]: Toxic; Activity [6]: Toxic; Activity [7]: Toxic; Activity [8]: Toxic; Activity [9]: Toxic; Activity [10]: Toxic; Activity [11]: Toxic; Activity [35]: Toxic; Activity [36]: inactive
Cl.Nc1nc(-c2c[nH]c3ccc(Br)cc23)c[nH]1 | – | – | – | – | – | – | – | – | – | – | – | 25 | – | – | – | 102 | – | – | > 100 | – | Activity [1]: Toxic; Activity [3]: Toxic; Activity [6]: Toxic; Activity [7]: Toxic; Activity [8]: Toxic; Activity [9]: Toxic; Activity [10]: Toxic; Activity [11]: Toxic; Activity [35]: Toxic; Activity [36]: inactive
